For assay [1], the species on record is Rattus norvegicus. In words: Compound was evaluated for its ovulating activity in anti-ovulatory assay (AOA) by using 10 rats at the dose of 2 microgram. In kind it is functional. The gist of the method:
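Standard antiovulatory assay in 4-day cycling female rats, 10 rats per dose group. Each analogue was given at the stated dose in μg per rat, and the read-out was the number of rats ovulating out of 10.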

For assay [2], the species on record is Rattus norvegicus. The assay can be described thus: In vitro histamine release from isolated rat mast cells. In kind it is functional. Conditions: read-out: ED50 (the source's name). A digest of the protocol:
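Histamine release from rat mast cells in vitro, run in duplicate with mast cells from three different rats. LHRH and Nal-Arg standards were included with each set of analogues. The read-out was the ED50 in μg/mL, reported as mean ± SEM.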

Values after ≈ are worked out from the molar mass of the structure shown. Where a SMILES comes first, the peptide text is derived from it. [ ]: non-standard residue; d: D form. The star is where a group is joined. dPhe(4-Cl) = N[C@H](Cc1ccc(Cl)cc1)C(=O)O; d2Nal = N[C@H](Cc1ccc2ccccc2c1)C(=O)O; Lys(iPr) = CC(C)NCCCC[C@H](N)C(=O)O; d3Pal = N[C@H](Cc1cccnc1)C(=O)O; Nicotinoyl = O=C(c1cccnc1)*

`CC(=O)N[C@H](Cc1ccc2ccccc2c1)C(=O)N[C@H](Cc1ccc(Cl)cc1)C(=O)N[C@H](Cc1cccnc1)C(=O)N[C@@H](CO)C(=O)N[C@@H](CCCCNC(=O)c1ccccn1)C(=O)N[C@H](CCCCNC(=O)c1ccccn1)C(=O)N[C@@H](CCCCNC(C)C)C(=O)N[C@@H](CCCCNC(=O)c1cccnc1)C(=O)N1CCC[C@H]1C(=O)N[C@H](C)C(N)=O` gave an AOA in the assay filed under Rattus norvegicus [1] of 8. Moreover, the EC50 in the assay listed under Rattus norvegicus [2] was 70 µg/mL (≈ 40.9 µM). In turn, `CC(=O)N[C@H](Cc1ccc2ccccc2c1)C(=O)N[C@H](Cc1ccc(Cl)cc1)C(=O)N[C@H](Cc1c[nH]c2ccccc12)C(=O)N[C@@H](CO)C(=O)N[C@@H](Cc1ccc(O)cc1)C(=O)N[C@H](CCCN=C(N)N)C(=O)N[C@@H](CCCN=C(N)N)C(=O)N[C@@H](CC(C)C)C(=O)N1CCC[C@H]1C(=O)N[C@H](C)C(N)=O` yielded an AOA in the assay filed under Rattus norvegicus [1] of 10. In addition, in the assay listed under Rattus norvegicus [2], the EC50 amounted to 2.4 µg/mL (≈ 1.63 µM). As for `CC(=O)N[C@H](Cc1ccc2ccccc2c1)C(=O)N[C@H](Cc1ccc(Cl)cc1)C(=O)N[C@H](Cc1c[nH]c2ccccc12)C(=O)N[C@@H](CO)C(=O)N[C@@H](Cc1ccc(O)cc1)C(=O)N[C@H](CCCN=C(N)N)C(=O)N[C@@H](CC(C)C)C(=O)N[C@@H](CCCN=C(N)N)C(=O)N1CCC[C@H]1C(=O)N[C@H](C)C(N)=O` (Ac-[d2Nal][dPhe(4-Cl)][dW]SY[dR]LRP[dA]-NH2), in the assay filed under Rattus norvegicus [2], the EC50 was 0.1 µg/mL (≈ 0.0681 µM). Regarding `CC(=O)N[C@H](Cc1ccc2ccccc2c1)C(=O)N[C@H](Cc1ccc(Cl)cc1)C(=O)N[C@H](Cc1cccnc1)C(=O)N[C@@H](CO)C(=O)N[C@@H](CCCCNC(=O)c1cccnc1)C(=O)N[C@H](CCCCNC(=O)c1cccnc1)C(=O)N[C@@H](CC(C)C)C(=O)N[C@@H](CCCCNC(C)C)C(=O)N1CCC[C@H]1C(=O)N[C@H](C)C(N)=O` [Antide] (Ac-[d2Nal][dPhe(4-Cl)][d3Pal]SK(Nicotinoyl)[dK](Nicotinoyl)L[Lys(iPr)]P[dA]-NH2), the EC50 in the assay listed under Rattus norvegicus [2] is over 300 µg/mL.

The record behind these values is ChEMBL document CHEMBL1126163, “Decreased histamine release by luteinizing hormone-releasing hormone antagonists obtained upon translocation of the cationic amino acid from position 8 to position 7” (1992).
